Compound activity (PubChem)
A selection: hits, their analogues and other compounds. The true share with any hit is near 5%.
T cruzi repl: inhibitors of intracellular T. cruzi growth, primary screen, luminescence, NIH3T3 host cells. 300,000 compounds, 1.4% hits. T. cruzi beta-gal in NIH3T3, 90 h. inhibition, % (no concentration beside the values);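 active = mean inhibition across valid replicates above about 55%, limit read from the data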;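 also: signal also drops with host cell toxicity which is not excluded here; 0% = plate median of DMSO wells and 100% = zero luminescence signal; higher percent means less beta-gal luminescence so fewer parasites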
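Assay system: NIH/3T3 host cells with β-galactosidase reporter T. cruzi; input: 5,000 host fibroblasts per well; compound: single 50 nL compound addition per well in DMSO; timing: ≥90 h infection period, 3 h prior cell attachment; measured by: GalScreen β-gal luminescence, detergent lysis, 60 min; evaluation: percent inhibition of parasite-derived β-gal signal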
CSC inhib: cancer stem cell viability inhibitors, primary screen, luminescence | cancer stem cell-like cells viability | inhibition, % at 7.5 µM | 300,000 compounds, 1.1% hits | AID 2717, 2010; in the data active = inhibition above about 75%; tested in HMLE shEcad cells
UPR XBP1 act: activators of adaptive XBP1 UPR arm, primary screen, cell-based, CHO-XBP1 luciferase reporter, luminescence, uHTS | 330,000 compounds, 0.33% hits | AID 463104, 2010 | activation, % at 20 µM | IRE1-XBP1 UPR activation; percent of tunicamycin response, DMSO as zero;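 active = versus positive control, 20 µM dose yields 30% or more activation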;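 also: 100% = tunicamycin at 10 µg/mL and 0% = DMSO only wells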
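Material – CHO cell line with stable XBP1 luciferase reporter · Buffer or medium – F12 plus 10% FBS · Compound – single point, 20 µM final compound, 1% DMSO · Schedule – 16-18 h cell attachment at 37 °C, then 6 h compound exposure · Signal – Steady-Glo luminescence read · Benchmarks – high control tunicamycin 10 µg/mL final, low control DMSO vehicle only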
Beta cell apopt: inhibitors of cytokine-induced beta cell apoptosis, primary screen, luminescence; INS-1E cytokine-induced death, ATP luminescence, 48 h; percent of positive-control rescue, neutral wells zero; protection from apoptosis, % (no concentration beside the values); 300,000 compounds, 0.8% hits;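 active = Every replicate reaches about 75%, or at least half do and their mean reaches it too, limit read from the data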;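 also: 0% = cytokine-treated negative control wells and 100% = positive control rescue; higher means more ATP so stronger rescue from cytokine killing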
CHOP UPR activ: activators of apoptotic CHOP UPR arm, primary screen, cell-based, CHO-CHOP luciferase reporter, luminescence, uHTS | activation, % at 10 µM | UPR activation; percent of tunicamycin response over DMSO baseline | 330,000 compounds, 0.34% hits | AID 449763, 2010;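 active = at 10 µM dose, activation of 40% or more, normalized to positive control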;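 also: 100% = tunicamycin at 10 µg/mL and 0% = DMSO alone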
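assay system = CHO CHOP reporter cells | amount = 500 CHO-CHOP cells per well | buffer or medium = F12 with 10% FBS | incubation = 16-18 h cell attachment, then 6 h compound exposure, 37 °C | detection = luminescence read with Steady-Glo | read-out = percent activation relative to tunicamycin control | controls = tunicamycin high control, DMSO low control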
Mdm2 MdmX PPI: inhibitors of human Mdm2-MdmX association, primary screen, cell-based, luminescence, split luciferase, SaOS-2, uHTS | SaOS-2 split-luciferase Mdm2/MdmX complementation | inhibition, % at 8 µM | 330,000 compounds, 3% hits | AID 485346, 2010;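 active = inhibition of at least 50% at 8 µM in the primary screen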
Target sequence (O15151 whole entry, looked up): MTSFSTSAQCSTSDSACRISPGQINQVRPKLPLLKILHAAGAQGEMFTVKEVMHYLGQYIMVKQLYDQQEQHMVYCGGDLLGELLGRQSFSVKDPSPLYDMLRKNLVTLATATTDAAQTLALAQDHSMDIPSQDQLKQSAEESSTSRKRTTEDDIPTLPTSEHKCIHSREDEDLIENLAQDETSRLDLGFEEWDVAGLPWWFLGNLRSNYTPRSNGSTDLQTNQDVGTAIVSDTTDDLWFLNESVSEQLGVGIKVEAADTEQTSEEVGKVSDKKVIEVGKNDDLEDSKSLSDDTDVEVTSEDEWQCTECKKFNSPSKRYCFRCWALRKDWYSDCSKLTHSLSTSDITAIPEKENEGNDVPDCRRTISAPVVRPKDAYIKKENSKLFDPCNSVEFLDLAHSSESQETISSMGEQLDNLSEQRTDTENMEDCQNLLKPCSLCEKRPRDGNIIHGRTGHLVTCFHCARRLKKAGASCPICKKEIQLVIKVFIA
Target sequence (Q00987 whole entry, looked up): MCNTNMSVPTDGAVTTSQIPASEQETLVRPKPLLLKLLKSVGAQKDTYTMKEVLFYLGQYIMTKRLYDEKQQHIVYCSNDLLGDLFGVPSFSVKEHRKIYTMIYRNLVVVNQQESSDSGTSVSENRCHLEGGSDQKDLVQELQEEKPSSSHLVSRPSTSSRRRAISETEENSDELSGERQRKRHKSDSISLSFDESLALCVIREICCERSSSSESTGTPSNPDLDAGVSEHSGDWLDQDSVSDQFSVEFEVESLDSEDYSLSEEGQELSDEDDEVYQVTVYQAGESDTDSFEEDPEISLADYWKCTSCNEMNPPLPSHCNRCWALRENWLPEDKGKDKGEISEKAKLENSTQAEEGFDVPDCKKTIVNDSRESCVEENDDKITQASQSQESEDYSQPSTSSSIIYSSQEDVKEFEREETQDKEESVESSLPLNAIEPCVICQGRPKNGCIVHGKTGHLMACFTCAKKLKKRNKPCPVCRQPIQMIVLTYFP
Mdm2-MdmX conf: Mdm2-MdmX complex disruptors, retested hits, confirmation, luminescence, single concentration. shares compounds with Mdm2 MdmX PPI. inhibition, % at 8 µM. Mdm2-MdmX binding, luminescent assay. 10,000 compounds, 55% hits; in the data active = inhibition above about 40%
FLuc counter: full-length luciferase signal inhibition, confirmation, counter-screen for Mdm2/MdmX interaction inhibitor project, cell-based, single concentration, SaOS-2; shares compounds with Mdm2 MdmX PPI; SaOS-2 full-length luciferase counterscreen, luminescence; inhibition, % at 8 µM; 6,200 compounds, 77% hits;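 active = mean inhibition at 8 µM reaching about 37%, which flags the compound as non-specific, limit read from the data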;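 also: p53-null SaOS-2 cells with luciferase driven by a doxycycline-inducible promoter; compound on cells about two nights before reading with doxycycline added after day one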
An asterisk follows results filed as active; · = not tested or not shown.

SMILES	T cruzi repl	CSC inhib	UPR XBP1 act	Beta cell apopt	CHOP UPR activ	Mdm2 MdmX PPI	Mdm2-MdmX conf	others
CCOC(=O)c1cnc(SC)nc1Sc1ccccc1Cl	·	-6	-2	·	1	11	·
CN(C)CCCNC(=O)c1ccc(-c2cc(O)c3ncccc3c2)cc1	·	·	-1	-10	1	55*	34	FLuc counter=55*
O=C(Nc1ccccc1)N1CCN(Cc2ccc(Cl)cc2)CC1	-11	-19	3	-6	3	1	·
CCCCOc1ccc(/C=C/C(=O)Nc2ccc(C(N)=O)cc2)cc1	-9	-3	-4	9	0	-2	·
O=C(O)C1CCCN1C(=O)NC1CCCCC1 (stereo not drawn)	-10	3	-4	1	-2	7	·
COc1ccc2c(=O)c(Oc3ccc(C(=O)O)cc3)c(C(F)(F)F)oc2c1	-16	4	4	5	1	-69	·
N#C/C(=C/c1ccc(Br)s1)C(=O)NCCc1c[nH]c2ccccc12	13	29	2	-2	0	21	·
O=C(NCCCN1CCCC1=O)c1ccc(S(=O)(=O)Nc2cccc(C(F)(F)F)c2)cc1	-9	7	0	-4	0	7	·
CC1/C(=N/O)CC(c2ccccc2)NC1c1ccccc1 (stereo not drawn)	10	-6	-4	2	6	-13	·
COC(=O)NC(=C(Cl)Cl)S(=O)(=O)c1ccccc1	·	21	7	·	13	55*	15
CCOC(=O)N1CCN(C(=O)c2ccc3c(Cl)c4c(nc3c2)CCCC4)CC1	3	3	0	0	-1	-2	·
Cc1ccccc1NC(=O)c1cccc(NC(=O)c2ccco2)c1	1	6	-5	·	-1	10	·
CC(C)=NOc1cc(NC(=O)CCl)cc([N+](=O)[O-])c1	44	-6	-5	-42	-7	95*	70*	FLuc counter=56*
CCN1CCN(C(=O)C(=O)c2cn(CC(=O)N3CCCCCC3)c3ccccc23)CC1	27	-9	-3	1	2	13	·
O=C(CSc1cccc2cccnc12)N1CCCC1	61*	18	10	54	-8	66*	3
O=C(Nc1ccc(Cl)cc1Cl)NC1CCN(S(=O)(=O)c2ccc(F)cc2)CC1	9	60	4	7	-1	51*	42*	FLuc counter=59*
CCN(CC)C(=O)C1CCCN(C(=O)Nc2ccc(NC(=O)N3CCCC(C(=O)N(CC)CC)C3)cc2)C1 (stereo not drawn)	-19	-7	-2	-10	0	-2	·
CCOc1ccc(-n2ccc(=O)c(C(=O)O)n2)cc1	-3	-13	0	2	-1	-22	·
COc1ccc(-n2c(/C=C3\C(=O)N(C)c4ccccc43)nc3ccccc3c2=O)cc1	7	9	2	-10	2	61*	23
C=CCn1c(SCC(=O)N2CCOCC2)nc(O)c(Cc2ccccc2)c1=O	-6	·	-3	0	0	-1	·
COc1ccc(NC(=O)COc2cc(C)cc(C)c2)cc1S(=O)(=O)N1CCCCC1	27	3	-5	-4	-1	62*	75*	FLuc counter=51*
O=C1/C(=C/c2ccccc2O)SC(=S)N1Cc1cccnc1	3	37	-1	7	0	73*	5
O=C(O)Cn1c(=O)c2c3c(sc2n(Cc2ccccc2F)c1=O)CCCC3	-8	1	-2	-1	0	17	·
O=C(O)C1=C[C@@H](c2ccc(C(F)(F)F)cc2)C[C@@H](OCCCCO)O1	-15	-9	1	-7	0	1	·
COc1cc2cncc(Cc3ccc(Cl)cc3)c2cc1OC	·	1	-3	-10	-5	69*	65*	FLuc counter=26
SMILES	T cruzi repl	CSC inhib	UPR XBP1 act	Beta cell apopt	CHOP UPR activ	Mdm2 MdmX PPI	Mdm2-MdmX conf	others
COc1ccc(OC)c(Nc2nc(NCCC(C)C)nc(N)c2[N+](=O)[O-])c1	18	52	1	·	3	42	·
COC(=O)C(C(=O)Nc1ccc(OC)cc1)C1CCCCCC1 (stereo not drawn)	-2	4	-6	5	1	56*	40*	FLuc counter=66*
O=C(CSc1nc2ccccc2c(=O)n1CCCN1CCOCC1)Nc1ccc(F)c(Cl)c1	·	8	-2	-2	0	52*	19
N#Cc1ccccc1COC(=O)CCCC1=NS(=O)(=O)c2ccccc2N1	-2	-6	-2	-1	-1	15	·
CC1=C([N+](=O)[O-])C(c2ccccc2)C2=C(N1)c1ccccc1C2=O (stereo not drawn)	12	52	12	16	-1	56*	63*	FLuc counter=79*
CCCNC(=O)C(Cc1ccc(I)cc1)NC(=O)c1ccc(C#N)cc1 (stereo not drawn)	·	-15	-1	-5	1	6	·
COCCn1c(C)cc(C(=O)CSc2nnc(C)s2)c1C	-8	-23	-7	-5	-9	52*	62*	FLuc counter=48*
